In data set [1] the test system is Plasmodium falciparum. Put plainly: Antiplasmodial activity against chloroquine-resistant ring stage Plasmodium falciparum W2 infected in human red blood cells after 48 hrs. Format: functional, organism-based. To be noted: W2, 48 h.
Data set [2] deals with Plasmodium falciparum. Put plainly: Antiplasmodial activity against chloroquine-sensitive ring stage Plasmodium falciparum 3D7 infected in human red blood cells after 48 hrs. Format: functional, organism-based. To be noted: 3D7, 48 h.
For data set [3], the system named is Plasmodium falciparum. Put plainly: Antiplasmodial activity against chloroquine and pyrimethamine-resistant ring stage Plasmodium falciparum V1/S infected in human red blood cells after 48 hrs. Format: functional, organism-based.
The test system of data set [4] is Plasmodium falciparum. The data set is described as follows: Antiplasmodial activity against chloroquine-sensitive, mefloquine-resistant ring stage Plasmodium falciparum D6 infected in human red blood cells after 48 hrs. It is filed as functional, organism-based. To be noted: D6, 48 h.
Data set [5] relates to Vero. The data set is described as follows: Cytotoxicity against african green monkey Vero cells after 48 hrs by MTT assay. It is filed as cell-based. To be noted: Chlorocebus sabaeus. Summed up:
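Vero monkey kidney cells in DMEM with 10% FBS at 37 C, 7% CO2; seeded 15000 cells/well and adhered overnight. Log dilutions from 30 mg/mL DMSO stock, 48 h exposure. MTT at 0.5 mg/mL final for 2 h; formazan dissolved in 95% ethanol, read at 570 nm. Viability relative to DMSO-medium wells; IC50 from concentration–viability curve; doxorubicin as standard.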
Background: Formazan colour is commonly taken as a measure of viable cells.

A short description of data set [6]: Selectivity index, ratio of IC50 for african green monkey Vero cells to IC50 for chloroquine-resistant ring stage Plasmodium falciparum W2. It is filed as toxicity, cell-based. To be noted: read-out: Ratio IC50. The essentials:
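Vero IC50 divided by W2 IC50. Vero: 15000 cells/well adhered overnight, then log dilutions from 30 mg/mL DMSO stock for 48 h. MTT 0.5 mg/mL final for 2 h at 37 C, formazan dissolved in 95% ethanol, A570 read against DMSO vehicle as 100% viability. W2: 48 h YOYO-1 flow-cytometric growth assay in human erythrocytes.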

Data set [7] has as its system Plasmodium falciparum. The data set is described as follows: Resistance index, ratio of IC50 for chloroquine-resistant ring stage Plasmodium falciparum W2 to IC50 for chloroquine-sensitive ring stage Plasmodium falciparum 3D7. It is filed as functional. Summed up:
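W2 IC50 divided by 3D7 IC50. Both were measured by 48 h YOYO-1 flow-cytometric growth assay on sorbitol-synchronised 1% ring-stage cultures in human erythrocytes at 37 C under 3% O2.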

For data set [8], the system named is Heme. The data set is described as follows: Binding affinity to heme by UV-visible titration. Summed up: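 Hematin monomer (FPIX-OH, 10 μM) in pH 5.5 HEPES-buffered 40% DMSO v/v at 25 C, titrated with ligand from 100 μM solution until above hematin concentration. Stirred 1 min per addition; spectra 230–500 nm, Soret change at 402 nm. Absorbance dilution-corrected, nonlinear fit for Kd; Kass calculated from Kd.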

Data set [9] concerns Nucleic Acid. Put plainly: Binding affinity to s(GATCCTAGGATC)2-DNA by fluorescence spectroscopy. Format: nucleic-acid assay. Summed up:
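Buffer 0.01 M phosphate pH 7.4, 0.1 M NaCl, 25.0 C, 1 cm quartz cuvettes. Fluorescence: excitation 339 nm, emission 450–500 nm. Dilution-corrected intensity change fitted to single-site binding for Kd; Kass taken as 1/Kd.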

A short description of data set [10]: Inhibition of Plasmodium falciparum falcipain 2.
Data set [11] is described as follows: Inhibition of Plasmodium falciparum falcipain 3.
The test system of data set [12] is Plasmodium berghei. Put plainly: Antiplasmodial activity against GFP-expressing liver stage Plasmodium berghei sporozoites infected in human Huh-7 cells at 5 uM by fluorescence activated cell sorting based method. Format: functional, organism-based. Summed up: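 Huh7 human hepatoma cells infected with GFP-expressing P. berghei sporozoites, compound at 5 μM. Read-out by FACS: invasion as % GFP-positive cells 2 h after sporozoite addition; development as GFP fluorescence intensity of positive cells at 48 h. Cells trypsinized for 5 min at 37 C, then resuspended in 2% FCS/PBS before analysis.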

Data set [13] in a line: Drug uptake in Plasmodium falciparum infected in human erythrocyte nucleus at 5 uM after 3 hrs by fluorescence microscopy. Format: ADME, cell-based. Summed up: (§1)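 Human erythrocyte P. falciparum culture at 1.9% parasitemia, given 5 μM compound or DMSO solvent control for 3 h at room temperature in the dark. Washed gently with PBS, placed on poly-Lys-coated coverslips and imaged directly by phase contrast and fluorescence microscopy, 100× oil objective.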

Data set [14] in a line: Drug uptake in Plasmodium falciparum infected in human erythrocyte food vacuoles at 5 uM after 3 hrs by fluorescence microscopy. Format: ADME, cell-based. The essentials: as §1
A short description of data set [15]: Inhibition of hematin assessed as quenching fluorescence intensity at 1:1 drug-hematin ratio by UV-visible titration. It is filed as functional. Conditions: dose or concentration not given here.
Data set [16] deals with Nucleic Acid. The data set is described as follows: Binding affinity to DNA assessed as quenching fluorescence intensity by UV-visible spectrophotometry. It is filed as nucleic-acid assay.
Data set [17] deals with Nucleic Acid. Put plainly: Binding affinity to s(GATCCTAGGATC)2-DNA by UV-visible spectrophotometry. Format: nucleic-acid assay.

Data on six compounds can be found in ChEMBL document CHEMBL1671820, “Incorporation of basic side chains into cryptolepine scaffold: structure-antimalarial activity relationships and mechanistic studies” (J Med Chem, 2011).

Structures are written as SMILES. The source made the active and inactive calls. No cut-off for these calls is given here.

In general, IC50 refers to the concentration needed to halve the response being measured. Regarding `C[n+]1c2ccccc2c(NCCCN)c2[nH]c3ccccc3c21.[Cl-]`, the IC50 in data set [1] came out at 26 nM; in data set [2] it was 54 nM; in data set [3], 133 nM; in [4], 71 nM; in data set [5] it was 10000 nM; in data set [10], 11000 nM. In [11], this compound displayed an IC50 of 14000 nM. In addition, the selectivity ratio in [6] came out at 371. For the same compound, the “Ratio IC50” value in data set [7] is reported as 0.2. Moreover, the Ka in [8] came out at 0.18 ×10⁶ /M; in data set [9] it was 0.25 ×10⁶ /M.
Regarding `C[n+]1c2ccccc2c(NCCN)c2[nH]c3ccccc3c21.[Cl-]`, the IC50 came to 89 nM in data set [1]; 115 nM in data set [2]; 156 nM in data set [3]; 107 nM in [4]; 60000 nM in data set [5]; 6300 nM in data set [10]. In addition, the IC50 in data set [11] is greater than 25000 nM. Also, the selectivity ratio in data set [6] was 678. Further, the “Ratio IC50” value in data set [7] was found to be 0.6. For the same compound, the Ka was 0.127 ×10⁶ /M in data set [8] and 0.85 ×10⁶ /M in data set [9].
`C[n+]1c2ccccc2c(NCCCCN)c2[nH]c3ccccc3c21.[Cl-]`: the IC50 in [1] was 65 nM; in data set [2], 190 nM; in data set [3] it was 422 nM; in data set [4] it was 245 nM; in [5], greater than 85000 nM. Further, the selectivity ratio in [6] is 1310. Also, the “Ratio IC50” value in data set [7] is reported as 0.2. Besides, the figures for the Ka in [8] and in data set [9] were 0.147 ×10⁶ /M and 1.4 ×10⁶ /M, respectively.
On to `CCN(CC)CCCNc1c2ccc(Cl)cc2[n+](C)c2c1[nH]c1ccccc12.[Cl-]`, for which the IC50 in data set [1] is 21 nM; in data set [2], 34 nM; in [3] it was 40 nM; in data set [4] it was 70 nM; in data set [5], 13000 nM; in [10] it was 11000 nM. The selectivity ratio in data set [6] came out at 60. Also, the “Ratio IC50” value in data set [7] is listed as 0.5. Also, the Ka worked out at 0.11 ×10⁶ /M in data set [8] and 17 ×10⁶ /M in [9].
Usually inhibition stands for the drop in the measured response relative to a control, in per cent. On to `C[n+]1c2ccccc2c(NC2CCNCC2)c2[nH]c3ccccc3c21.[Cl-]`, for which the IC50 in data set [2] was found to be 23 nM; in data set [3], 60 nM; in [4], 59 nM; in [5], 62000 nM; in [10] it was 6390 nM; in [11] it was 7900 nM. The selectivity ratio in data set [6] came to 1410. For the same compound, the “Ratio IC50” value in data set [7] is on record as 0.7. The outcome in [12] was inactive. The Drug uptake result in data set [13] and in data set [14] was “Active” throughout. For the same compound, the inhibition in data set [15] amounted to 60%. Further, in data set [16], the Activity was 20%. The Ka in [8] turned out to be 0.154 ×10⁶ /M; in [9], 0.74 ×10⁶ /M.
Regarding `C[n+]1c2ccccc2cc2[n-]c3ccccc3c21.Cl` [CRYPTOLEPINE HYDROCHLORIDE], the IC50 in data set [2] was 424 nM; in data set [3], 259 nM; in data set [4], 222 nM; in [5], 1050 nM; in [10], 38000 nM; in data set [11], greater than 50000 nM. In addition, the selectivity ratio in data set [6] was found to be 1.4. Further, in data set [7], the “Ratio IC50” value is given as 2.9. Besides, the outcome in data set [12] was inactive. Also, the Drug uptake entry in data set [13] and in data set [14] was “Active” each time. Moreover, the Ka in [17] stood at 0.25 ×10⁶ /M; in [8], 0.045 ×10⁶ /M.
